The subject of one assay is NCI-H460. In words: Cytotoxicity against human NCI-H460 cells after 48 hrs. The assay is classed as functional, cell-based. Particulars: NCI-H460, 48 h.
The nature of assay [1]: Cytotoxicity against human Hep3B cells after 48 hrs. The assay is classed as functional, cell-based, Hep 3B2. Summed up: (§1)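 MTT viability assay on log-phase cells at 37 °C, exposed to compound or DMSO vehicle for 48 h. MTT (1 mg/mL in PBS) was then added for 2 h, and absorbance was read at 570 nm with 630 nm correction. IC50 is the concentration giving 50% proliferation inhibition. Cells were cultured in 5% CO2: HL-60 in RPMI-1640 with 10% FBS; Hep3B in DMEM/F12 with 10% FBS; Detroit 551 in DMEM with 10% FBS.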

The test system of the next assay is HL-60. In words: Cytotoxicity against human HL60 cells after 48 hrs. The assay is classed as functional, cell-based. Particulars: HL-60, 48 h. A digest of the protocol:
as §1

A further assay deals with Detroit 551. In words: Cytotoxicity against human Detroit 551 cells after 48 hrs. In kind it is cell-based. Particulars: Detroit 551, 48 h. A digest of the protocol:
as §1

The target in assay [2] is T1, Tubulin (Homo sapiens) (UniProt P68371+Q9H4B7+P0DPH7+P68366+Q13509+Q71U36+P04350+Q3ZCM7+P07437+P68363+Q9BQE3+Q6PEY2+Q13885+Q9BVA1+Q9BUF5). In words: Inhibition of tubulin polymerization in human NCI-H522 cells assessed as alpha-tubulin accumulation in cytoskeletal fraction at 100 nM after 24 hrs by Western blot analysis. The assay is classed as cell-based. Summed up:
(§2)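 NCI-H522 cells were exposed for 24 h to compound (10, 30 or 100 nM) or DMSO vehicle. They were then lysed 5 min at 37 °C in hypotonic buffer (1 mM MgCl2, 2 mM EGTA, 0.5% NP-40, protease inhibitors, 20 mM Tris-HCl pH 6.8) and centrifuged at 15,000 × g for 10 min at 25 °C. α- and β-tubulin were assessed in the cytoskeletal fraction.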

The target of a further assay is Tubulin (Sus scrofa) (UniProt P02554+P02550). Particulars: 1 uM.
Sequence of Tubulin (Sus scrofa) (P02550 whole entry, looked up): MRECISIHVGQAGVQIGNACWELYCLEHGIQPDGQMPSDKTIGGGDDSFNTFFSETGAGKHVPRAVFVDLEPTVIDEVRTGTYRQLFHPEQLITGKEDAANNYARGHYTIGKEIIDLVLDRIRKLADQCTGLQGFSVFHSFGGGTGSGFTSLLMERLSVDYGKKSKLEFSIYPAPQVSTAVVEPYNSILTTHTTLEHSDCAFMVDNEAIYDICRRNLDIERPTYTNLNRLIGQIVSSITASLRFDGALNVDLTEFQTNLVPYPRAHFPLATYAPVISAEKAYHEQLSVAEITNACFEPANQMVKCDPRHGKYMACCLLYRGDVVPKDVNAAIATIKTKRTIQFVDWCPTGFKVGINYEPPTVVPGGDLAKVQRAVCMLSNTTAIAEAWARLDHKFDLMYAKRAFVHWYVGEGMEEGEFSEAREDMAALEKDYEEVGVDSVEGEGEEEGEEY
Sequence of Tubulin (Sus scrofa) (P02554 whole entry, looked up): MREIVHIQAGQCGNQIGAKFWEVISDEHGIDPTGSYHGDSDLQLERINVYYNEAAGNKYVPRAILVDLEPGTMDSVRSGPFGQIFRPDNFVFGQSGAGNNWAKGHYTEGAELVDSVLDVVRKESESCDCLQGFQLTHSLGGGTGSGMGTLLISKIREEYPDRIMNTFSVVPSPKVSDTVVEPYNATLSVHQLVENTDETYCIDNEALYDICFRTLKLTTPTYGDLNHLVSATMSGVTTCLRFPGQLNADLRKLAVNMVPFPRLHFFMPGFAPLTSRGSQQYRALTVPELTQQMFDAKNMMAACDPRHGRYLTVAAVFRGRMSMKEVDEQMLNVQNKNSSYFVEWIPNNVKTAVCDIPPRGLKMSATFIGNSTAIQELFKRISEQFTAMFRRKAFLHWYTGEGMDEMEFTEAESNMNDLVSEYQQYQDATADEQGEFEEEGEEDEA
Assay [3] concerns the target T1, Tubulin (Homo sapiens). In words: Inhibition of tubulin polymerization in human NCI-H522 cells assessed as beta-tubulin accumulation in cytoskeletal fraction at 100 nM after 24 hrs by Western blot analysis. The assay is classed as cell-based. A digest of the protocol: as §2

The source made the active and inactive calls. No cut-off for these calls is given here. A value given as a limit tells only on which side of the number the result lay.

In the case of `O=c1cc(-c2cc(O)cc(O)c2)[nH]c2cc3c(cc12)OCO3`, the results for the IC50 (in the assay on NCI-H460; in assay [1]; in the assay with HL-60) were above 25 µM, above 25 µM and 8710 nM, respectively.

With `CCOc1cc(O)cc(-c2cc(=O)c3cc(N4CCCC4)ccc3[nH]2)c1`, the 50% inhibitory concentration (IC50) was 0.59 µM in the assay with NCI-H460, 13.2 µM with Detroit 551, 0.07 µM in assay [1] and 20 nM in the assay with HL-60.

In the case of `CC[C@]1(O)C[C@H]2CN(CCc3c([nH]c4ccccc34)[C@@](C(=O)OC)(c3cc4c(cc3OC)N(C=O)[C@H]3[C@@](O)(C(=O)OC)[C@H](OC(C)=O)[C@]5(CC)C=CCN6CC[C@]43[C@@H]65)C2)C1`, the inhibition result at Tubulin (Homo sapiens) [2], at Tubulin (Sus scrofa) and on Tubulin (Homo sapiens) [3] was “Active” each time.

`O=c1cc(-c2cc(O)cc(O)c2)[nH]c2ccc(N3CCCC3)cc12`: the IC50 is 13.9 µM in the assay with NCI-H460, above 25 µM in the assay with Detroit 551, 1.58 µM in assay [1] and 340 nM in the assay on HL-60.

For `COc1cc(O)cc(-c2cc(=O)c3cc(N4CCOCC4)ccc3[nH]2)c1`, the concentration for half-maximal inhibition (IC50) was above 100 µM in the assay with NCI-H460, above 100 µM with Detroit 551, 6.03 µM in assay [1] and 3900 nM with HL-60.

On to `Oc1cccc(-c2cc(O)c3cc4c(cc3n2)OCO4)c1`, for which the IC50 was found to be 17 µM in the assay with NCI-H460, 21.8 µM in the assay with Detroit 551, 1.05 µM in assay [1] and 250 nM with HL-60.

For `COc1cc(O)cc(-c2cc(=O)c3cc(N(C)C)ccc3[nH]2)c1`, the half-inhibitory concentration (IC50) is above 50 µM in the assay with NCI-H460, above 50 µM in the assay with Detroit 551, 6.15 µM in assay [1] and 220 nM with HL-60.

As to `CCOc1cc(O)cc(-c2cc(=O)c3cc4c(cc3[nH]2)OCO4)c1`, the IC50 in the assay with NCI-H460 was above 25 µM; in assay [1] it was 25 µM; with HL-60, 500 nM.

In the case of `COc1cc(O)cc(-c2cc(=O)c3cc4c(cc3[nH]2)OCO4)c1`, the IC50 in the assay on NCI-H460 is above 50 µM; with Detroit 551, above 50 µM; in assay [1] it was above 50 µM; with HL-60, 500 nM.

Consider `CC[C@]1(O)C[C@@H]2CN(CCc3c([nH]c4ccccc34)[C@@](C(=O)OC)(c3cc4c(cc3OC)N(C)[C@H]3[C@@](O)(C(=O)OC)[C@H](OC(C)=O)[C@]5(CC)C=CCN6CC[C@]43[C@@H]65)C2)C1`, for which the inhibition entry at Tubulin (Homo sapiens) [2], on Tubulin (Sus scrofa) and on Tubulin (Homo sapiens) [3] was “Active” throughout.

Take `O=c1cc(-c2ccc(O)cc2)[nH]c2cc3c(cc12)OCO3`: the IC50 in the assay on NCI-H460 is above 100 µM; in the assay on Detroit 551 it was 41 µM; in assay [1], 22.3 µM; in the assay on HL-60 it was 3260 nM.

For `COc1cccc(-c2cc(O)c3cc4c(cc3n2)OCO4)c1`, the IC50 in the assay on NCI-H460 turned out to be 0.2 µM; in the assay with Detroit 551, 4.77 µM; in assay [1], 0.08 µM; in the assay with HL-60, 80 nM.

With `O=c1cc(-c2ccccc2O)[nH]c2cc3c(cc12)OCO3`, the concentration for half-maximal inhibition (IC50) with NCI-H460 came to 19.1 µM; in the assay with Detroit 551, 48.9 µM; in assay [1] it was 8.04 µM; in the assay with HL-60 it was 7620 nM.

Values taken from ChEMBL document CHEMBL2417372, “Design, synthesis, and mechanism of action of 2-(3-hydroxy-5-methoxyphenyl)-6-pyrrolidinylquinolin-4-one as a potent anticancer lead” (Bioorg Med Chem Lett, 2013).
